Most compounds without a hit are left out; they make up all but 1.6% or so of the library.
NR2E3 ag-1 = agonists of human nuclear receptor NR2E3. hit rate 0.12% among 320,000. Q9Y5X4. AID 2300. GST-NR2E3/biotin-RetCOR TR-FRET, 1536-well. inhibition of corepressor binding, % at 4.78 µM;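 active = percent inhibition above the cutoff of mean plus 3 SD of all tested compounds, set per screening campaign, cut at about 20% in these data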;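 also: 0% = DMSO wells and 100% = biotin wells as full block of FRET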
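System: GST-NR2E3 and biotin-RetCOR proteins; probe or stimulus: 7 nM biotin-RetCOR; doses: compound at 4.8 µM, single dose; schedule: Compound–protein incubation for 5 h at 4 °C; detection: time-resolved FRET; read-out: percent inhibition; controls: biotin wells as high control, 0.6% DMSO wells as low control; format: 1536-well plates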
NR2E3 ag-2 = activates human NR2E3 receptor. Q9Y5X4. CHO-S Gal4-NCOR/VP16-NR2E3 two-hybrid, luciferase. inhibition of corepressor binding, % at 3.98 µM. hit rate 0.35% among 360,000. AID 602229;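 active = inhibition above the mean of all tested compounds plus 3 SD, cut at about 70% in these data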;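 also: 0% = DMSO with NR2E3 transfected cells and 100% = cells lacking NR2E3 construct; higher means lower luciferase signal from less NR2E3 corepressor binding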
NR1D1 modulator = Rev-erb alpha (human) modulation | hit rate 0.79% among 370,000 | Rev-erbα–FITC-DNA binding, fluorescence polarization, 90 min | activity, % at 10 µM | AID 1259318;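 active = activity above about 14%, limit read from the data; passing the limit was not always enough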;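 also: 0% = DMSO wells with 35 nM protein and 100% = DMSO wells with 750 nM protein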
Target sequence (P20393 whole entry, looked up): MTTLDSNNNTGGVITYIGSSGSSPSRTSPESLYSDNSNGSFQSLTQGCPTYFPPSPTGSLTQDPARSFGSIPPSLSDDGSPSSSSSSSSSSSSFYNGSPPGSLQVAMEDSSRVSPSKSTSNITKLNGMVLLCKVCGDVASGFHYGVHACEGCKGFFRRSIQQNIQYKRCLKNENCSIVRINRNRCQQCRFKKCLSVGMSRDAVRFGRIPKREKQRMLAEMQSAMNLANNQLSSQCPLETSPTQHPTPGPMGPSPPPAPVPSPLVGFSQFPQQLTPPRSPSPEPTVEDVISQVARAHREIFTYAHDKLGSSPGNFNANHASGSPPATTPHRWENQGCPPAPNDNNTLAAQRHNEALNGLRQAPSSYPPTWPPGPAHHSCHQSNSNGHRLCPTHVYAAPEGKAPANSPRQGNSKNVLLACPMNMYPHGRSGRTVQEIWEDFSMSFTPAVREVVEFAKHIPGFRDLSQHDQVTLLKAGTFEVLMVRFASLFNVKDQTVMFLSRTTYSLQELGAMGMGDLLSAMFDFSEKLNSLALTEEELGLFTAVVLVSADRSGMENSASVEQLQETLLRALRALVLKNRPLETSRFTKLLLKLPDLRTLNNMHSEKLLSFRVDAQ
PG9 Ab binder = small molecules binding HIV-1 gp120 antibody PG9; TR-FRET gp120-PG9 antibody binding; inhibition, % at 6.7 µM; hit rate 0.43% among 360,000; AID 624416; in the data active = inhibition above about 8.5%
VLA-4 inh = inhibition in a human VLA-4 binding assay | VLA-4 expressing cells, ligand binding flow cytometry | AID 2557 | P13612 | hit rate 0.2% among 330,000 | inhibition, % (about 7 µM as worked out from the volumes in the protocol); in the data active = inhibition above about 50%
NR2E3 ag conf = confirmation of human NR2E3 agonists | inhibition, % at 3.98 µM | hit rate 51% among 2,300 | shares compounds with NR2E3 ag-2 | AID 624378 | CHO-S mammalian two-hybrid NR2E3-NCOR, luciferase luminescence;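 active = average inhibition above a cutoff equal to the mean inhibition of all tested compounds plus one SD, cut at about 70% in these data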;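 also: 0% = DMSO in NR2E3 cells and 100% = DMSO in cells lacking NR2E3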
GAL4-VP16 luc = GAL4-VP16 reporter inhibition in NR2E3 agonist counterscreen; shares compounds with NR2E3 ag-2; CHO-S GAL4-VP16 luciferase reporter, luminescence; inhibition, % at 3.98 µM; hit rate 29% among 2,300; AID 624379;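 active = mean inhibition above a cutoff equal to the average over all tested compounds plus one standard deviation, cut at about 70% in these data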;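 also: luciferase from a UAS reporter driven by GAL4-VP16 transactivation; 0% = DMSO with VP16-transfected cells and 100% = DMSO with cells lacking VP16; higher means less reporter light so more repression of VP16 activity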
Numbers without * were called inactive; · = not tested or not shown.

SMILES	NR2E3 ag-1	NR2E3 ag-2	NR1D1 modulator	PG9 Ab binder	VLA-4 inh	NR2E3 ag conf	GAL4-VP16 luc
CCc1ccc2c(c1)NC(=O)C2(C)Cc1ccccc1 (centres undefined)	·	-9	-1	-3	·	·	·
C=CCN=C1NC(c2cccc(Cl)c2)C(C(=O)OC)=C(C)N1C (centres undefined)	·	·	4	1	·	·	·
Nc1cc(S(=O)(=O)Nc2ccc(Cl)cc2)ccc1N1CCOCC1	-1	55	-2	3	-4	85*	64
Cc1cc(C)c(C#N)c(SCc2nnc(-c3ccccc3[N+](=O)[O-])o2)n1	3	-96	-1	2	1	·	·
CCC1(O)C(=O)OCc2c1cc1n(c2=O)Cc2cc3c(N)cccc3nc2-1 (centres undefined)	·	86*	2	-17	·	94*	53
COc1ccc(NC(=O)Nc2cc(C)ccc2OC)cc1	0	0	-2	-1	8	·	·
CCC(C)c1ccc(NC(=S)NCc2cccs2)cc1 (centres undefined)	5	-35	10	-3	-6	·	·
O=C(CCNS(=O)(=O)c1ccc(OC(F)(F)F)cc1)N1CCN(C/C=C/c2ccccc2)CC1	3	55	-1	-1	10	56	45
O=S(=O)(NCc1ccncc1)c1ccc(Br)s1	1	103*	0	-2	1	92*	78*
Cc1ccc(NS(=O)(=O)c2ccc(-c3ccc(=O)[nH]n3)o2)cc1Cl	-1	7	-5	2	28	·	·
O=C(CSc1nnc(CNc2ccc(F)cc2)n1CC1CCCO1)Nc1ccccc1 (centres undefined)	3	4	-2	0	-7	·	·
Cc1ccc(S(=O)(=O)Nc2ccccc2C(=O)Nc2nc(-c3ccc(F)cc3)cs2)cc1	-3	94*	-2	-2	0	98*	84*
Cc1cc(NC(=O)c2ccc(NS(=O)(=O)c3ccccc3)cc2)no1	·	·	-4	·	·	·	·
Cc1ccc(S(=O)(=O)c2ccc([N+](=O)[O-])o2)cc1	·	66	1	-1	·	92*	13
O=S1(=O)c2c(cccc2N2CCC[C@@H]2CO)O[C@@H]2CCN1C2	·	·	7	·	·	·	·
COCCn1c(SCC(=O)Nc2cccc(OC)c2)nc2c(oc3ccccc32)c1=O	0	-6	-5	0	-8	·	·
COC(=O)N=Nc1c(O)[nH]c2ccc(Br)cc12	-5	-31	-6	-3	-3	·	·
CC(=O)NCCNc1nc2c(-c3ccccc3)nnn2c2ccccc12	0	-22	3	1	8	·	·
COc1ccc(-c2nc(-c3ccccn3)ncc2S(C)(=O)=O)cc1	4	-19	-3	-1	-4	·	·
COCC1CCN(C(=O)c2cc(COc3cccc4cnccc34)on2)CC1	-2	90*	2	0	5	72*	69
COC1=CC(=O)c2c(ccc3ncnc(N)c23)C1=O	·	102*	1	-10	·	101*	101*
Cc1ccc(CNc2ncnc3cc(Cl)ccc23)cc1	-3	87*	1	0	0	90*	71*
O=C1NC(=O)C(=Cc2ccc(Cl)cc2Cl)S1	·	62	2	-3	·	91*	-4
COc1ccc(NC(=O)C2Cc3c(-c4ccc5c(c4)OCO5)ccnc3O2)cc1OC (centres undefined)	·	84*	-2	1	·	91*	73*
O=C(CSc1ncnc2ccccc12)NCCc1ccccc1	-2	2	-4	2	-2	·	·
SMILES	NR2E3 ag-1	NR2E3 ag-2	NR1D1 modulator	PG9 Ab binder	VLA-4 inh	NR2E3 ag conf	GAL4-VP16 luc
CCCn1c(SCc2ccon2)nc2ccccc2c1=O	1	4	-2	-1	7	·	·
Fc1cccc(NC(=S)Nc2cccc3ccccc23)c1	1	6	3	0	0	·	·
Cc1ccc(-n2c(C)nc3c(cnn3-c3ccc(C)c(C)c3)c2=O)cc1C	4	-37	-1	0	13	·	·
CC(C)[C@H](NC(=O)OC(C)(C)C)C(=O)N1CCC(Oc2cccnc2)CC1	·	·	-1	·	·	·	·
COCC1CN(CCc2ccc(F)cc2)S(=O)(=O)c2c(OCCN3C(=O)[C@@H]4[C@H](C3=O)[C@@H]3C=C[C@H]4C3)cccc2O1 (some centres undefined)	·	·	0	2	·	·	·
Cc1csc2ncnc(N3CCN(C(=S)Nc4ccc(C(F)(F)F)cc4)CC3)c12	-2	66	8	2	1	95*	83*
CCOC(=O)[C@@]12CN(C(=O)OC(C)(C)C)CC=C1N(Cc1ccc(OC)cc1)C(=O)[C@H]2CC(=O)NCc1cccs1	·	·	4	·	·	·	·
Nn1c(SCC(=O)NC2CCCCC2)nnc1-c1cc(-c2ccc(Cl)cc2)n[nH]1	·	·	-5	·	·	·	·
CS(=O)(=O)N1CCc2cc(S(=O)(=O)Nc3ccc4oc5c(c4c3)CCCC5)ccc21	0	62	8	-1	17	79*	68
c1ccc(Nc2nc(-c3ccccn3)cs2)cc1	2	-28	-1	-3	14	·	·
COc1ccc(-c2ccc(-c3noc(-c4ccc(OC)c(OC)c4)n3)c(OC)n2)cc1	·	·	10	-1	·	·	·
CCOC(=O)c1c(-c2ccc(C)cc2)csc1NC(=S)NC(=O)c1ccccc1	3	-20	1	-4	-7	·	·
CC[n+]1ccccc1/C=C/c1ccc(N(C)C)cc1	·	-7	16	-16	·	·	·
Cn1cc([C@]2(O)C(=O)N(c3ccccc3)c3ccccc32)c2ccccc21	·	·	7	-1	·	·	·
O=C1c2[nH]nc(-c3ccccc3O)c2C(c2ccc(F)cc2)N1CC1CCCO1 (centres undefined)	-1	-2	1	-1	7	·	·
